Assay results as given in ChEMBL document CHEMBL4673294, “The discovery of quinoline derivatives, as NF-κB inducing kinase (NIK) inhibitors with anti-inflammatory effects in vitro, low toxicities against T cell growth” (Bioorg Med Chem, 2021).
pEC50, pIC50: −log10 of the molar value.

How the values were obtained:
[1] = target: T1, Mitogen-activated protein kinase kinase kinase 14 (Homo sapiens, UniProt Q99558); experiment: Inhibition of recombinant N-terminal GST-fused human NIK (319 to 947 residues) expressed in baculovirus expression system assessed as residual activity at 2 uM incubated for 120 mins in presence of ATP by ADP-glo based luminescence assay relative to control
How it was run: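 Single-point NIK enzyme activity at 2 μM compound with 10 μM ATP; human recombinant MAP3K14, 120 min room-temperature reaction, ADP-Glo luminescence read-out converted to ADP concentration.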
Target sequence in this assay (Q99558 whole entry, looked up, the tested form may be a part): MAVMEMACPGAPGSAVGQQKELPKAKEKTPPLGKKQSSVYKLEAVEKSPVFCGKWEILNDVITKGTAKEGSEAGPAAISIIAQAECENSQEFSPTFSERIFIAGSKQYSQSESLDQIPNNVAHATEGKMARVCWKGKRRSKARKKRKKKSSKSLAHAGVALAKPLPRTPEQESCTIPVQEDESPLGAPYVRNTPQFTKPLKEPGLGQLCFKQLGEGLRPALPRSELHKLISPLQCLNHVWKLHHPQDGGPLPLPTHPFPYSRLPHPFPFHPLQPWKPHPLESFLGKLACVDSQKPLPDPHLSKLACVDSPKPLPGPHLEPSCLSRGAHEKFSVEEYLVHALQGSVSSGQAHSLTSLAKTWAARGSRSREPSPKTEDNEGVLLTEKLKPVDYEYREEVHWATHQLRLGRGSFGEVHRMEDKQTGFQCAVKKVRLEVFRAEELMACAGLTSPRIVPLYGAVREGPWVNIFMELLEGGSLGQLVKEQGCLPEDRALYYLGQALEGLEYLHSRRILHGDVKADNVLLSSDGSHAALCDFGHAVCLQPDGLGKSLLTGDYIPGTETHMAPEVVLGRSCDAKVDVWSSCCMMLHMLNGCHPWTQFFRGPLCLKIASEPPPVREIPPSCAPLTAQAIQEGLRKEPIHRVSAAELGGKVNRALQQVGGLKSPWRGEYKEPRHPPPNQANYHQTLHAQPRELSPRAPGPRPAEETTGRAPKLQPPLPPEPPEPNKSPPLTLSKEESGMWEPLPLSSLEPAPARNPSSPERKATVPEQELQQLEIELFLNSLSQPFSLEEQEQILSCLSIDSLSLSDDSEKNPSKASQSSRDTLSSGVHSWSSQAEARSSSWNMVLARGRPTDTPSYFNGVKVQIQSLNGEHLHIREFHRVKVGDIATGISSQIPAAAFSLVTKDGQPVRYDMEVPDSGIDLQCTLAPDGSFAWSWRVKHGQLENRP

[2] = target: T1, Mitogen-activated protein kinase kinase kinase 14; experiment: Inhibition of recombinant N-terminal GST-fused human NIK (319 to 947 residues) expressed in baculovirus expression system incubated for 120 mins in presence of ATP by ADP-glo based luminescence assay
How it was run: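 NIK kinase activity by ADP-Glo: human recombinant MAP3K14 in Tris pH 7.5 buffer with 100 μM Na3VO4, 2 mM DTT, 0.02 mg/mL BSA, 2 mM MgCl2, 5% DMSO; 10 μM ATP; 120 min at room temperature. ADP-Glo reagent 40 min, then detection reagent 40 min; luminescence converted to ADP via standard curve. IC50 from curve fitting; mean ± SD of two independent experiments.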
Target sequence in this assay (Q99558 whole entry, the tested form may be a part): as the sequence (Q99558 whole entry, looked up, the tested form may be a part) above

JJN-3 = experiment: Antiproliferative activity against human JJN-3 cells transfected with plasmid expressing NIK; type: functional, cell-based
J774 = experiment: Antiinflammatory activity in mouse J774 cells assessed as inhibition of LPS-induced NO production at 1 uM preincubated for 2 hrs followed by LPS stimulation and measured after 22 hrs by Griess reagent based assay relative to control; type: functional; conditions: time 24 hrs
[3] = Antiinflammatory activity in mouse T cells assessed as inhibition of ConA-induced induced T cell proliferation at 2 uM incubated for 48 hrs by CCK8 assay relative to control; type: functional
How it was run: (§1)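 Mouse splenic T cells, isolated by negative selection kit, seeded at 2×10^6 cells/mL in RPMI with penicillin/streptomycin and glutamine. Compound at 2 or 0.4 μM (triplicate wells), DMSO control; Con A 5 μg/mL added, 48 h at 37 °C, 5% CO2. CCK8 absorbance; inhibition rate from test, blank and control wells; three independent experiments.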

[4] = Antiinflammatory activity in mouse T cells assessed as inhibition of ConA-induced induced T cell proliferation at 0.4 uM incubated for 48 hrs by CCK8 assay relative to control; type: functional; how it was run: as §1
[5] = Cytotoxicity against mouse T cells assessed as cell growth inhibition at 10 uM after 48 hrs by CCK8 assay relative to control; type: cell-based; conditions: read-out: GI
How it was run: (§2)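 Unstimulated mouse splenic T cells (no Con A) exposed to compound at 10 μM; growth measured by absorbance, with rate computed from test, blank and control well absorbances; mean ± SD of three independent experiments.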

[6] = Cytotoxicity against mouse T cells assessed as cell growth inhibition at 10 uM after 48 hrs by CCK8 assay; type: cell-based; how it was run: as §2
[7] = Elimination half life in monkey liver microsomes incubated for 10 mins followed by potassium phosphate buffer addition and measured up to 60 mins by LC-MS analysis; type: ADME, Macaca mulatta, Microsome; conditions: rhesus monkey, time <=70 min, read-out: LambdaZ
How it was run: (§3)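 The test compound was pre-incubated with liver microsomes at 37 °C for 10 min. NCF60 wells received 100 mM potassium phosphate buffer and were incubated 1.0 h at 37 °C. The reaction was stopped with a 1:1 tolbutamide/labetalol mixture at 0, 5, 15, 30 and 60 min, then vortexed and centrifuged at 4 °C. Remaining parent compound in the supernatant was measured by LC-MS, and T1/2 was calculated by first-order kinetics.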

[8] = Elimination half life in human liver microsomes incubated for 10 mins followed by potassium phosphate buffer addition and measured up to 60 mins by LC-MS analysis; type: ADME, Microsome; conditions: time <=70 min, read-out: LambdaZ; how it was run: as §3
[9] = Elimination half life in dog liver microsomes incubated for 10 mins followed by potassium phosphate buffer addition and measured up to 60 mins by LC-MS analysis; type: ADME, Canis lupus familiaris, Microsome; conditions: time <=70 min, read-out: LambdaZ; how it was run: as §3
[10] = Elimination half life in rat liver microsomes incubated for 10 mins followed by potassium phosphate buffer addition and measured up to 60 mins by LC-MS analysis; type: ADME, Microsome; conditions: time <=70 min, read-out: LambdaZ; how it was run: as §3
[11] = Intrinsic clearance in human liver microsomes assessed per mg protein incubated for 10 mins followed by potassium phosphate buffer addition and measured up to 60 mins by LC-MS analysis; type: ADME, Microsome; conditions: time <=70 min, read-out: CLH
How it was run: (§4)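 Rat, dog, monkey and human liver microsomes: compound preincubated with microsomes 10 min at 37 °C; samples quenched at 0, 5, 15, 30, 60 min with tolbutamide/labetalol, plus a 60 min no-cofactor control with 100 mM potassium phosphate buffer. Centrifuged, remaining compound by LC-MS; T1/2 and CL by first-order kinetics.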

[12] = Intrinsic clearance in monkey liver microsomes assessed per mg protein incubated for 10 mins followed by potassium phosphate buffer addition and measured up to 60 mins by LC-MS analysis; type: ADME, Macaca mulatta, Microsome; conditions: rhesus monkey, time <=70 min, read-out: CLH; how it was run: as §4
[13] = Intrinsic clearance in dog liver microsomes assessed per mg protein incubated for 10 mins followed by potassium phosphate buffer addition and measured up to 60 mins by LC-MS analysis; type: ADME, Canis lupus familiaris, Microsome; conditions: time <=70 min, read-out: CLH; how it was run: as §4
[14] = Intrinsic clearance in rat liver microsomes assessed per mg protein incubated for 10 mins followed by potassium phosphate buffer addition and measured up to 60 mins by LC-MS analysis; type: ADME, Microsome; conditions: time <=70 min, read-out: CLH; how it was run: as §4
[15] = Intrinsic hepatic clearance in human; type: ADME; conditions: read-out: CLH
How it was run: (§5)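 In vivo intrinsic clearance scaled from microsomal CLint (mL/min/mg protein) × microsomal protein per g liver × liver weight per kg body weight.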

[16] = Intrinsic hepatic clearance in monkey; type: ADME, Macaca mulatta; conditions: rhesus monkey, in vivo; read-out: CLH; how it was run: as §5
[17] = Intrinsic hepatic clearance in dog; type: ADME, Canis lupus familiaris; conditions: in vivo, read-out: CLH; how it was run: as §5
[18] = Intrinsic hepatic clearance in rat; type: ADME; conditions: in vivo, read-out: CLH; how it was run: as §5
[19] = AUC (0 to infinity) in Sprague-Dawley rat at 1 mg/kg, iv administered as single bolus dose by LC-MS analysis; type: ADME, organism-based; set-up: route intravenous, time infinity, dose 1 mg/kg; conditions: in vivo
How it was run: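 Male Sprague-Dawley rats, 8 weeks old, fasted overnight, received a single rapid tail-vein bolus. Vehicle was DMSO:PEG200:saline 20:20:60 v/v/v at 0.2 mg/mL. Plasma concentrations were followed over time. Plasma was deproteinised with acetonitrile containing verapamil and glibenclamide, diluted with water and analysed by LC/MS. Values are mean ± SD, n = 3 rats.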

[20] = Initial plasma concentration in Sprague-Dawley rat at 1 mg/kg, iv administered as single bolus dose by LC-MS analysis; type: ADME, organism-based
How it was run: (§6)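 Male Sprague-Dawley, 8 weeks old, fasted overnight, n = 3; single IV bolus via tail vein at 1.0 mg/kg in DMSO:PEG200:saline 20:20:60 (0.2 mg/mL). Plasma protein-precipitated with acetonitrile containing internal standards, analysed by LC/MS.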

[21] = Half life in Sprague-Dawley rat at 1 mg/kg, iv administered as single bolus dose by LC-MS analysis; type: ADME, organism-based; conditions: in vivo; how it was run: as §6
[22] = Volume of distribution in Sprague-Dawley rat at 1 mg/kg, iv administered as single bolus dose by LC-MS analysis; type: ADME, organism-based; conditions: in vivo; how it was run: as §6
[23] = Clearance in Sprague-Dawley rat at 1 mg/kg, iv administered as single bolus dose by LC-MS analysis; type: ADME, organism-based; conditions: in vivo; how it was run: as §6
[24] = AUC (0 to infinity) in Sprague-Dawley rat at 10 mg/kg, po administered as single dose by LC-MS analysis; type: ADME, organism-based; set-up: route oral, time infinity, dose 10 mg/kg; conditions: in vivo
How it was run: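 Male Sprague-Dawley rats, 8 weeks old, fasted overnight, were dosed once by oral gavage. The compound was suspended at 1.0 mg/mL in saline with 0.5% CMC-Na and 0.2% Tween 80. Plasma concentrations were followed over time. Plasma was deproteinised with acetonitrile containing verapamil and glibenclamide, diluted with water and analysed by LC/MS. Values are mean ± SD, n = 3 rats.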

[25] = Cmax in Sprague-Dawley rat at 10 mg/kg, po administered as single dose by LC-MS analysis; type: ADME, organism-based; set-up: route oral, dose 10 mg/kg; conditions: in vivo
How it was run: (§7)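 Male Sprague-Dawley, 8 weeks old, fasted overnight, n = 3; single gavage at 10 mg/kg as 1 mg/mL suspension in 0.5% CMC-Na/0.2% Tween 80. Plasma precipitated with acetonitrile plus internal standards; LC/MS quantitation.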

[26] = Half life in Sprague-Dawley rat at 10 mg/kg, po administered as single dose by LC-MS analysis; type: ADME, organism-based; conditions: in vivo; how it was run: as §7
[27] = Tmax in Sprague-Dawley rat at 10 mg/kg, po administered as single dose by LC-MS analysis; type: ADME, organism-based; conditions: in vivo; how it was run: as §7
[28] = Oral bioavailability in Sprague-Dawley rat at 10 mg/kg administered as single dose by LC-MS analysis; type: ADME, organism-based; conditions: in vivo

Cn1cc(-c2ccnc3ccc(C#CC(C)(C)O)cc23)cn1
Activity [1]: 99.1%

O=C(Nc1ccc2nccc(-c3cn[nH]c3)c2c1)c1nccs1
Activity [1]: 72.3%

CC(O)(C#Cc1ccc2nccc(-c3cn[nH]c3)c2c1)c1ccccn1 (stereo not drawn)
pIC50 [2]: 6.23

CN1CCC(n2cc(-c3c[nH]nc3Cl)c3cc(C#CC(C)(C)O)c(F)cc32)CC1
pEC50 (JJN-3): 7.21

CC(O)(C#Cc1ccc2nc(OCCN3CCOCC3)cc(-c3cn[nH]c3)c2c1)c1nccs1 (stereo not drawn)
Activity [1]: 92%

OC1(C#Cc2ccc3nccc(-c4cn[nH]c4)c3c2)CCCCC1
pIC50 [2]: 5.22

CN1CCN(c2cc(-c3cn[nH]c3)c3cc(C#CC(C)(O)c4nccs4)ccc3n2)CC1 (stereo not drawn)
pIC50 [2]: 6.76 | inhibition at 1 µM (J774): 41% | inhibition at 2 µM [3]: 36.7% | inhibition at 0.4 µM [4]: 19.4% | inhibition at 48 h, 10 µM [5]: 30%

CC(O)(C#Cc1ccc2c(c1)N(c1nc(N)ncc1Cl)CC2)c1nccs1 (stereo not drawn)
pIC50 [2]: 8.31 | inhibition at 1 µM (J774): 43.9% | inhibition at 2 µM [3]: 59.6% | inhibition at 0.4 µM [4]: 19% | inhibition at 48 h, 10 µM [5]: 30%

CC(O)(C#Cc1ccc(N2CCOCC2)c(Nc2ncnc3[nH]ccc23)c1)c1nccs1 (stereo not drawn)
Activity [6]: Non-Toxic

CC(C)(O)C#Cc1ccc2nccc(-c3cn[nH]c3)c2c1
pIC50 [2]: 5.76

CN(C)CCN(C)c1cc(-c2cn[nH]c2)c2cc(C#CC(C)(O)c3nccs3)ccc2n1 (stereo not drawn)
pIC50 [2]: 6.80 | inhibition at 1 µM (J774): 34.6% | inhibition at 2 µM [3]: 22.7% | inhibition at 0.4 µM [4]: 19.9% | Activity [6]: Non-Toxic

CNc1cc(-c2cn[nH]c2)c2cc(C#CC(C)(O)c3nccs3)ccc2n1 (stereo not drawn)
pIC50 [2]: 7.59 | inhibition at 1 µM (J774): 46.5% | inhibition at 2 µM [3]: 34.5% | inhibition at 0.4 µM [4]: 18.4%

CC(O)(C#Cc1ccc2nccc(-c3cn[nH]c3)c2c1)c1cccs1 (stereo not drawn)
pIC50 [2]: 6.28

OC1(C#Cc2ccc3nccc(-c4cn[nH]c4)c3c2)CCCC1
pIC50 [2]: 6.25

O=C(Nc1ccc2nccc(-c3cn[nH]c3)c2c1)C1CCCC1
Activity [1]: 83.6%

CC(O)(C#Cc1ccc2nccc(-c3cn[nH]c3)c2c1)c1nccs1 (stereo not drawn)
pIC50 [2]: 7.66 | inhibition at 1 µM (J774): 43.8% | inhibition at 2 µM [3]: 52.5% | inhibition at 0.4 µM [4]: 36.1% | half-life [7]: 33.2 min | half-life [8]: 33.1 min | Activity [6]: Non-Toxic | half-life [9]: 14.2 min | half-life [10]: 12.6 min | microsomal CLint [11]: 42.6 µL/min/mg | microsomal CLint [12]: 41.8 µL/min/mg | microsomal CLint [13]: 97.5 µL/min/mg | microsomal CLint [14]: 110 µL/min/mg | CLint scaled [15]: 40.2 mL/min/kg | CLint scaled [16]: 60.2 mL/min/kg | CLint scaled [17]: 140 mL/min/kg | CLint scaled [18]: 199 mL/min/kg | AUC(0-inf) [19]: 408 ng·h/mL | C0 [20]: 1000 ng/mL | half-life [21]: 22.9 min | Vd [22]: 2.73 L/kg | clearance [23]: 43.3 mL/min/kg | AUC(0-inf) [24]: 885 ng·h/mL | Cmax [25]: 311 ng/mL | half-life [26]: 71.4 min | Tmax [27]: 54 min | bioavailability [28]: 21.7%

CC(O)(C#Cc1ccc2nc(O)cc(-c3cn[nH]c3)c2c1)c1nccs1 (stereo not drawn)
pIC50 [2]: 7.41 | inhibition at 1 µM (J774): 31.4% | inhibition at 2 µM [3]: 27.2% | inhibition at 0.4 µM [4]: 23.3% | Activity [6]: Non-Toxic

COCCN(C)c1cc(-c2cn[nH]c2)c2cc(C#CC(C)(O)c3nccs3)ccc2n1 (stereo not drawn)
pIC50 [2]: 8.28 | inhibition at 1 µM (J774): 51.4% | inhibition at 2 µM [3]: 53.1% | inhibition at 0.4 µM [4]: 33% | inhibition at 48 h, 10 µM [5]: 30%

CC(O)(/C=C/c1ccc2nccc(-c3cn[nH]c3)c2c1)c1nccs1 (stereo not drawn)
pIC50 [2]: 5.68
